Results pooled from the literature.
Protocols differ between the studies behind these lines.
Target: Fibroblast growth factor receptor 4 (FGFR4, Homo sapiens, UniProt P22455)

CN(c1nccc(-c2cnn3ncccc23)n1)C1CC1 — remaining binding (binding; 1 µM): 99%
COc1ncc2cc3ccccc3nc2c1C#N — remaining binding (cell-free assay, competition with immobilised ligand; 5 µM): 88%
C=CC(=O)N1CCC(C(=O)NCC(=O)N2CCN(c3nc(-c4cnc(N)nc4C(F)F)nc(N4CCOCC4)n3)CC2)CC1 — remaining binding (binding, competition with immobilised ligand; 1 µM): 100%
COc1cnc(Nc2cccc(S(N)(=O)=O)c2)nc1N1CCN(c2ccccc2)C(=O)C1 — remaining binding (binding, competition with immobilised ligand; 1 µM): 100%
FC(F)(F)Oc1cccc(-c2cnc3ccc(-c4ccncc4)nn23)c1 — remaining binding (cell-free assay, competition with immobilised ligand; 5 µM): 98%
O=C(c1ccc(Nc2ncc(Cl)c(-c3ccc(Cl)s3)n2)cc1)N1CCC(N2CCCC2)CC1 — remaining binding (binding, competition with immobilised ligand; 1 µM): 60%
CC1CCCN1c1nccc(-c2cnn3ncccc23)n1 (stereo not shown) — remaining binding (binding; 1 µM): 100%
Cc1cnc(Nc2ccc(C(=O)N3CCC(N4CCCC4)CC3)cc2)nc1-c1cc2ccccc2s1 — remaining binding (binding, competition with immobilised ligand; 1 µM): 76%
CN(CCCC(F)(F)F)c1nccc(-c2cnn3ncccc23)n1 — remaining binding (binding; 1 µM): 96%
CN(C(=O)c1ccccc1)c1cc(N(C)c2ccc3c(c2)CCc2ccc(C(=O)NCCN4CCOCC4)cc2C3=O)ccc1F — remaining binding (cell-free assay, competition with immobilised ligand; 1 µM): 100%
O=C(NCCCN1CCOCC1)c1ccc(Nc2ncc(Cl)c(-c3ccc(Cl)s3)n2)cc1 — remaining binding (binding, competition with immobilised ligand; 1 µM): 89%
COc1ccnn2ncc(-c3ccnc(N(C)C)n3)c12 — remaining binding (binding; 1 µM): 100%
CCOCCn1cc(C(=O)Nc2ccc(-n3nc(-c4cccnc4)cc3C(F)(F)F)cn2)ccc1=O — remaining binding (cell-free assay, competition with immobilised ligand; 1 µM): 100%
Cc1cnn2ncc(-c3ccnc(N(C)C)n3)c2c1 — remaining binding (binding; 1 µM): 97%
CS(=O)(=O)NCC[C@H](NC(=O)c1cncc2c1cnn2-c1ccc(F)cc1)c1ccnc(S(C)(=O)=O)c1 — remaining binding (cell-free assay, competition with immobilised ligand; 1 µM): 100%
C[C@H]1CCN(c2nccc(-c3cnn4ncccc34)n2)C1 — remaining binding (binding; 1 µM): 76%
Cc1c(C(=O)O)cc(-c2ccc(C3CCNCC3)cc2)c2ccc(-c3ccc(C(F)(F)F)cc3)cc12 — remaining binding (cell-free assay, competition with immobilised ligand; 1 µM): 100%
c1cncc(-c2cccc(Nc3nccc(NC4CCCCC4)n3)c2)c1 — remaining binding (binding, competition with immobilised ligand; 10 µM): 94%
N#CC1(c2ccccn2)CCN(Cc2cc(C(=O)N3CCCC3)c(=O)n3ccccc23)CC1 — remaining binding (cell-free assay, competition with immobilised ligand; 1 µM): 90%
O=C(NCC1CCOCC1)c1n[nH]cc1NC(=O)c1c(F)cccc1F — remaining binding (binding, competition with immobilised ligand; 1 µM): 100%
N[C@H]1CCN(c2nccc(-c3cnn4ncccc34)n2)C1 — remaining binding (binding; 1 µM): 100%
CN(c1ccnc(CNc2nc(Nc3ccc4c(c3)CC(=O)N4)ncc2C(F)(F)F)n1)S(C)(=O)=O — remaining binding (cell-free assay, competition with immobilised ligand; 1 µM): 83%
